CXCR6 block – CXCR6 receptor inhibitors, primary screen, cell-based, beta-arrestin, luminescence, CHO-K1 PathHunter, 1536-well; C-X-C chemokine receptor type 6 (Homo sapiens), O00574; inhibition, % at 20 µM; 360,000 compounds, 0.36% hits; in the data active = inhibition above about 34%, passing the limit was not always enough;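 note: antagonist mode with CXCL16 agonist at 10 nM final; 0% = 10 nM CXCL16 with DMSO and 100% = unstimulated wells without agonist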
APJ antag – antagonists of human apelin receptor APJ, primary screen, CHO-K1 cells, beta-arrestin complementation, luminescence | P35414 | 330,000 compounds, 0.32% hits | inhibition, % at 20 µM;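 active = inhibition above about 40% at 20 µM, limit read from the data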;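 note: cells challenged with 10 nM apelin-13 agonist together with compound; plate controls were apelin-13 plus DMSO wells for no effect and DMSO wells lacking apelin-13 for full effect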
CCR6 antagonist – CCR6 receptor antagonists, primary screen, cell-based, CHO-K1, luminescence, beta-arrestin, uHTS | C-C chemokine receptor type 6 (Homo sapiens), P51684 | CHO-K1 CCR6 PathHunter beta-arrestin, CCL20-stimulated | inhibition, % at 20 µM | 340,000 compounds, 0.49% hits | AID 493098, 2011;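 active = compounds whose inhibition of the agonist-driven luminescence signal at 20 µM reaches about 50%, limit read from the data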;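 note: cells stimulated with CCL20 at 14 nM final; plate controls were DMSO with CCL20 for no effect and DMSO without agonist for full effect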
EBI2 block – EBI2 receptor antagonists, beta-arrestin recruitment, primary screen, cell-based, luminescence, 7a,25-OHC stimulation, uHTS; 360,000 compounds, 0.81% hits; AID 651636, 2012; G-protein coupled receptor 183 (Homo sapiens), P32249; 7a,25-OHC stimulated; inhibition, % at 5 µM; in the data active = inhibition above about 38%;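 note: enzyme fragment complementation signal reports receptor beta-arrestin coupling in cells; 0% = agonist plus DMSO wells and 100% = wells without agonist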
Target sequence (P32249 whole entry, looked up, the tested form may be a part): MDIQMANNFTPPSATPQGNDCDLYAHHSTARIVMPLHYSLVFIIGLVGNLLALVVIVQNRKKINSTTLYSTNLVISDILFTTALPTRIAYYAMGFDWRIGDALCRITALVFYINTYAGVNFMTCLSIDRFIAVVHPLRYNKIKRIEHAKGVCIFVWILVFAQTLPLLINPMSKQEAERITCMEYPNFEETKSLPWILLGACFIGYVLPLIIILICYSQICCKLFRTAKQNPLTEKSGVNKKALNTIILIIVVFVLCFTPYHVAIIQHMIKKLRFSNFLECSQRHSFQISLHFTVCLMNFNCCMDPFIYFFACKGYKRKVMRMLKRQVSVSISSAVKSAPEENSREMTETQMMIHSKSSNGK
APJ ag – agonists of human apelin receptor APJ, primary screen, CHO-K1 cells, PathHunter beta-arrestin, luminescence; P35414; AID 2520, 2010; activation, % at 20 µM; 0% DMSO wells, 100% apelin; 330,000 compounds, 0.11% hits;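 active = activation more than six SD over the plate average, tested at 20 µM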;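 note: 0% = DMSO alone and 100% = apelin-13 at 10 nM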
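Assay system – PathHunter CHO-K1 APJ (AGTRL-1) beta-arrestin reporter cells · Compound – one dose, 20 µM compound, 1% DMSO · Timing – compound 90 min 25 °C, reagent 1 h · Measured by – luminescence from split beta-galactosidase complementation, Galacton Star/Emerald II substrate · Measure – beta-arrestin recruitment to APJ as agonist activity, luminescent signal · Benchmarks – DMSO vs Apelin-13 10 nM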
EBI2 conf – EBI2 antagonist hit retest, beta-arrestin, confirmation, cell-based, single concentration, luminescence, 7a,25-OHC stimulation; shares compounds with EBI2 block; 7a,25-OHC antagonism; inhibition, % at 5 µM; 2,400 compounds, 29% hits;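 active = inhibition of at least 50%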
EBI2 agonist – EBI2 agonist activity of antagonist hits, confirmation, counter-screen for EBI2 antagonist project, cell-based, single concentration, agonist mode, luminescence | shares compounds with EBI2 block | EBI2-expressing cells, 60 min; 0% vehicle, 100% 7α,25-dihydroxycholesterol control | AID 652000, 2013 | activation, % at 5 µM | 2,400 tested, under 10 active;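 active = activation of at least 50%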
bGal cs – E. coli beta-galactosidase enzyme inhibition, confirmation, counter-screen for EBI2 antagonist project, biochemical, luminescence, single concentration; inhibition, % at 5 µM; shares compounds with EBI2 block; purified beta-galactosidase, luminescent Galacton Star, 15 min; 2,400 compounds, 1% hits;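 active = replicate-average signal at least 3 plate SD below neutral wells, shown as high inhibition, flagging enzyme-inhibiting false positives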;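 note: 0% = DMSO wells with enzyme and 100% = wells lacking enzyme; higher means stronger loss of beta-gal luminescence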
* = called active by the depositor; / = not tested or not shown; ! = a repeat was not active. Rows were chosen to be rich in hits. Some 1.5% of all compounds tested hit in one or more screens of this group.

SMILES	CXCR6 block	APJ antag	CCR6 antagonist	EBI2 block	APJ ag	EBI2 conf	EBI2 agonist	bGal cs
Clc1cccc(N2Cc3ccccc3-n3nncc3C2)c1	5	/	/	8	/	/	/	/
CCOc1ccc2nc(N=Nc3c(O)[nH]c(=S)[nH]c3=O)sc2c1	29	56*	50*	11	-6	/	/	/
Brc1ccc(C2N3CCCN23)cc1 (stereo not given)	2	11	1	-11	1	/	/	/
COc1ccccc1CN1CCN(C(=O)COc2ccc3ccccc3c2)CC1	-6	-7	9	70*	-14	47	4	2
COc1ccc(N=Cc2c(O)n(CC3CCCO3)c(=O)[nH]c2=O)cc1 (stereo not given)	-4	-3	-4	55*	-2	50	0	3
COC(=O)C1=C(c2ccc(-c3ccccc3)c(F)c2)C[C@@H]2CC[C@H]1N2C(=O)NCCOc1ccc(OC)cc1	12	7	12	54*	-2	20	-2	-1
COc1ccccc1OCC(=O)N1CCN(Cc2ccc3c(c2)OCO3)CC1	-1	11	4	0	0	/	/	/
CCOC(=O)[C@]12Cc3cc(OC)ccc3[C@H]1N(Cc1ccccc1)C(=O)c1cc(F)c(F)cc12	17	/	5	40*	/	23	-2	-8
COc1ccc(OCC(=O)N2CCN(Cc3ccc4c(c3)OCO4)CC2)cc1	-1	17	7	86*	-1	59*	0	9
CCOC(=O)c1cccc(C2=C(CNC(=O)c3ccc([N+](=O)[O-])cc3)[C@H]3CC[C@@H](C2)N3Cc2ccccc2)c1	10	/	/	7	/	/	/	/
CCC(c1nnnn1C1CCCCC1)N1CCC2(CC1)C(=O)NCN2c1ccccc1 (stereo not given)	1	/	/	2	/	/	/	/
O=C(COc1ccc(Br)cc1)N1CCN(Cc2ccncc2)CC1	5	/	11	68*	/	54*	-2	-12
CCOC(=O)[C@]12Cc3cc(OC)ccc3[C@H]1N(C1CCCCC1)C(=O)c1ccccc12	17	/	/	64*	/	21	1	-15
CN(Cc1cccc(-c2ccncc2)c1)C(=O)Oc1ccc([N+](=O)[O-])cc1	-2	/	/	12	/	/	/	/
CN(C)c1ccc(/C=C/c2cc[n+](C)c3ccccc23)cc1	36	/	54*!	4	/	/	/	/
O=C(c1cc2cc(Br)ccc2[nH]1)N1CCC2(CC1)OCCO2	0	-5	-9	84*	-1	67*	2	-1
Cc1cccc(OCC(=O)N2CCN(Cc3ccc4c(c3)OCO4)CC2)c1	-2	10	10	26	-2	/	/	/
O=C(Nc1ccc(C(=O)O)cc1)Oc1ccc(N(CCCl)CCCl)cc1	-4	/	/	-14	/	/	/	/
O=C(COc1ccc(Cl)cc1)N1CCN(C2CCCC2)CC1	5	13	3	89*	-1	67*	-1	-13
Cc1ccc(CN2CCC3CCC(C3)C2)c(O)c1 (stereo not given)	-2	/	3	5	/	/	/	/

Compound activity as filed in PubChem BioAssay.
